In publication PMC3558928 (Chemistry & biology, 2013):

Key:
E. coli UvrD helicase = E. coli UvrD helicase (Escherichia coli, UniProt P03018); assay: Gel-based DNA unwinding assay, UvrD; assay type: biochemical
WRN^+ and WRN^− cells [1] = assay: Proliferation of WRN+ and WRN− fibroblasts; assay type: cell-based, human
human cells = assay: Cell cycle checkpoint responses in cells; assay type: cell-based; conditions: 50µM, 24 hours; data not shown
RecQ1 = molecular target: T1, RecQ1 (Homo sapiens, UniProt P46063); assay: Gel-based DNA unwinding assay, RECQ1; assay type: biochemical
T1 sequence (P46063 1-649): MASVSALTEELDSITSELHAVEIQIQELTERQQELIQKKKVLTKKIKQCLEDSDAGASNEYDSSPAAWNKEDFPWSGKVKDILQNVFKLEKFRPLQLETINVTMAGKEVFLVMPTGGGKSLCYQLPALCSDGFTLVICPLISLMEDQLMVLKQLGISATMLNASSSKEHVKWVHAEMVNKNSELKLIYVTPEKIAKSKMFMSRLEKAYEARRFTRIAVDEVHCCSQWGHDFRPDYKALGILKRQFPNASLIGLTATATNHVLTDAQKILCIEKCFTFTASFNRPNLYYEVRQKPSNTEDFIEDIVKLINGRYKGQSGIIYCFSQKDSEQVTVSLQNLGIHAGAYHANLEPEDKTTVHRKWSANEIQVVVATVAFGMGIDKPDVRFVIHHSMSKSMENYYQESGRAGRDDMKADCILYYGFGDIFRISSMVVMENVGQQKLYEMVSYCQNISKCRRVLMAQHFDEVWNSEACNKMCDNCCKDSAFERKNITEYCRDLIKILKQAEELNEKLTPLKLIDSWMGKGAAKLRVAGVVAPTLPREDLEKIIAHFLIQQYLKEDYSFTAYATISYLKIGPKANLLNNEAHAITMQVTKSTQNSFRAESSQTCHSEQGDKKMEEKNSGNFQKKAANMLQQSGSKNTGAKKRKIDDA

PSNF5 cells [2] = assay: Clonogenic survival, sensitization to aphidicolin, PSNF5; assay type: cell-based, human; conditions: ML216 24 hours before aphidicolin, p<0.01
In short: (§1)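 Isogenic SV40-transformed Bloom syndrome fibroblasts (GM08505 background): PSNF5 stably expresses Flag-tagged BLM, PSNG13 carries empty vector. Cells were exposed to test compound for 24 hr, then aphidicolin was added at graded concentrations for a further 24 hr. Cells were washed and grown in drug-free medium for up to 12 days to form colonies. Survival curves come from three independent experiments (mean, SD).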

PSNF5 cells [3] = assay: WST-1 proliferation assay, PSNF5; assay type: cell-based, human; conditions: PSNF5 (BLM+); 24–72 hours
WRN^+ and WRN^− cells [4] = assay: Aphidicolin sensitization of WRN+ and WRN− fibroblasts; assay type: cell-based, human
PSNG13 cells [5] = assay: Sister chromatid exchange; assay type: cell-based, human
In short: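 Stable transfectants of SV40-transformed Bloom syndrome fibroblast line GM08505 were used: PSNF5 (Flag-BLM) and PSNG13 (empty vector). Cells were left untreated or exposed to test compound, with exposures in the 24–72 hr range. Sister chromatid exchanges were scored as frequency per chromosome and number per chromosome.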

BLM [6] = molecular target: T2, BLM (Homo sapiens, UniProt P54132); assay: Electrophoretic mobility shift assay; assay type: binding; conditions: ssDNA or forked duplex; increasing concentrations
T2 sequence (P54132 whole entry, the tested form may be a part): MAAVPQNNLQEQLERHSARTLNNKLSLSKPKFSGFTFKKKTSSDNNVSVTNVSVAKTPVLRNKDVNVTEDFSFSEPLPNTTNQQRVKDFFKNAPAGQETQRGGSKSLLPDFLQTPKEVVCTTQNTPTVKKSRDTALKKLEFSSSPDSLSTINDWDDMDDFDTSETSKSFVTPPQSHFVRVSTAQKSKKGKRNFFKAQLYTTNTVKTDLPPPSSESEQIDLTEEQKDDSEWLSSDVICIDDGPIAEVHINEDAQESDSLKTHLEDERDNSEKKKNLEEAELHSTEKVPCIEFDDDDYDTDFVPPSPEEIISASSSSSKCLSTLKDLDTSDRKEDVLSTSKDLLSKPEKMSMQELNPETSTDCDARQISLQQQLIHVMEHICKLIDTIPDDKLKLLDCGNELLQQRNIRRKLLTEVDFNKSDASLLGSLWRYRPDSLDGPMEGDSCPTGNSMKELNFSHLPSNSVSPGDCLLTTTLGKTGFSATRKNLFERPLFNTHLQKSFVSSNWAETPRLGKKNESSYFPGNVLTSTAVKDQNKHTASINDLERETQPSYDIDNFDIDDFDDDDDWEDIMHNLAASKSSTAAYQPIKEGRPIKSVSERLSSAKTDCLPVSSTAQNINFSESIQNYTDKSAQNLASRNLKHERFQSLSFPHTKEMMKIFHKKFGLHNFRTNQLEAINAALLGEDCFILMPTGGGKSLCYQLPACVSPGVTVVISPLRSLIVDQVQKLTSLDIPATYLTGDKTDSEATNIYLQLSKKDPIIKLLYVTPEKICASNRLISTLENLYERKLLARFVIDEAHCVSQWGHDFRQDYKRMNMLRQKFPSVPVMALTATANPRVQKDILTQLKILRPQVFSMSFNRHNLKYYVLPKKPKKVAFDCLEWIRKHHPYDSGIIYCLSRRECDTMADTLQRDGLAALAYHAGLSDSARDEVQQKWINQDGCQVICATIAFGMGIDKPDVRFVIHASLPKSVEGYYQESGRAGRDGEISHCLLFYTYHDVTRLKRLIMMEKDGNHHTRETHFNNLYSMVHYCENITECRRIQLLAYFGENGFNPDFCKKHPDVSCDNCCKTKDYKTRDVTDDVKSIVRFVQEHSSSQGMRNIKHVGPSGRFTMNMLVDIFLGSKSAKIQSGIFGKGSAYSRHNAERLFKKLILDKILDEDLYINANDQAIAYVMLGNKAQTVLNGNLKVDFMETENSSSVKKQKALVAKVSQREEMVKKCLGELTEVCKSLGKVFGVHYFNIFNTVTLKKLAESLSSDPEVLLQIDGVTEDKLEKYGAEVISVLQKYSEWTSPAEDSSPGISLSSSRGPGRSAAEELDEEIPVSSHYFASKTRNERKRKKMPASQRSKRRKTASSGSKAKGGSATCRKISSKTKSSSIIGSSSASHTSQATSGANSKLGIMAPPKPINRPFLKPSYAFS

WRN^short (WRN^500–946) = WRN^short (WRN^500–946) (Homo sapiens, UniProt Q14191); assay: Gel-based DNA unwinding assay, truncated WRN; assay type: biochemical
WRN^short (WRN^500–946), sequence (Q14191 500-946): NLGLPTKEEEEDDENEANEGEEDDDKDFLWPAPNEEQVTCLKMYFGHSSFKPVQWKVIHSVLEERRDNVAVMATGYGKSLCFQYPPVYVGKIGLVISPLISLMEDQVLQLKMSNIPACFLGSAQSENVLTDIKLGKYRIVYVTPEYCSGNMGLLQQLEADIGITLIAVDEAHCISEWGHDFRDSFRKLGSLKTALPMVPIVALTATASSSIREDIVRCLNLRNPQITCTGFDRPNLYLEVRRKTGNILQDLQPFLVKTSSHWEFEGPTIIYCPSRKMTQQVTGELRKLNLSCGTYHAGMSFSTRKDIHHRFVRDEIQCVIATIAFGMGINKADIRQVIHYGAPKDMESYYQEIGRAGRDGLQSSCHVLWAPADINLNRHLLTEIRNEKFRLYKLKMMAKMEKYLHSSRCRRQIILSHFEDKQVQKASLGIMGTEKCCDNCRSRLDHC

RecQ5 = RecQ5 (Homo sapiens, UniProt O94762); assay: Gel-based DNA unwinding assay, RECQ5; assay type: biochemical
RecQ5, sequence (O94762 whole entry): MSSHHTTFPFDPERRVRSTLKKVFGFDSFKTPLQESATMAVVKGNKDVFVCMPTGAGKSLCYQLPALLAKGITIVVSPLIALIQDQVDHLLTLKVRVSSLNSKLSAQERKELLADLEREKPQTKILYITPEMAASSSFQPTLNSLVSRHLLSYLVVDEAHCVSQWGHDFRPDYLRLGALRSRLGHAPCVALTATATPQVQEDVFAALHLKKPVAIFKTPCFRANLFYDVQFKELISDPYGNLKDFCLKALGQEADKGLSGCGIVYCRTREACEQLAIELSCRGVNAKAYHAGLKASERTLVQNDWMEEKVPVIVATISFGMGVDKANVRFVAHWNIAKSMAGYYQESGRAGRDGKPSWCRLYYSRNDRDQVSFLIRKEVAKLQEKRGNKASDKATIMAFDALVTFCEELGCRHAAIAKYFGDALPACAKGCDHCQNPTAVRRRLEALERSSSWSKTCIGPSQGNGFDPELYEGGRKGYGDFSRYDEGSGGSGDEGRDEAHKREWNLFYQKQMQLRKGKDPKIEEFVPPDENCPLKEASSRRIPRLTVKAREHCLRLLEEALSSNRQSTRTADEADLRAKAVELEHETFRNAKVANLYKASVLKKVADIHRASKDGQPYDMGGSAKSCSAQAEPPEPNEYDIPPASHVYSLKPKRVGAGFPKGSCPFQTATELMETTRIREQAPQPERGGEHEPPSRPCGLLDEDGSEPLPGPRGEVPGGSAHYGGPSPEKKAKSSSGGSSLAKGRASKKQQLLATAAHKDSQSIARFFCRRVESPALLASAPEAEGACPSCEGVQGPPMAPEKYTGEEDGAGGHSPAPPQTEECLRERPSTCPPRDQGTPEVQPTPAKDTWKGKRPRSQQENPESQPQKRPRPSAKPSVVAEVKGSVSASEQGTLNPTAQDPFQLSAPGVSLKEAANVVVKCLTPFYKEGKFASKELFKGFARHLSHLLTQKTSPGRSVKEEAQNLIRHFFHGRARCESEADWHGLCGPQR

PSNG13 cells [7] = assay: WST-1 proliferation assay, PSNG13; assay type: cell-based, human; conditions: PSNG13 (BLM−); 24–72 hours
PSNF5 cells [8] = assay: Sister chromatid exchange; assay type: cell-based, human
PSNF5 cells [9] = assay: γ-H2AX focus formation after mitomycin C, PSNF5; assay type: cell-based, human; conditions: ML216 and MMC versus MMC alone, p<0.05
PSNG13 cells [10] = assay: γ-H2AX focus formation after mitomycin C, PSNG13; assay type: cell-based, human; conditions: with or without MMC, p>0.05
BLM [11] = molecular target: T2, BLM; assay: ssDNA-dependent ATPase activity of BLM; assay type: biochemical
BLM^full-length = BLM^full-length (Homo sapiens, UniProt P54132); assay: Gel-based DNA unwinding assay, forked duplex, full-length BLM; assay type: biochemical
BLM^full-length, sequence (P54132 whole entry): as the sequence (P54132 whole entry, the tested form may be a part) above

BLM [12] = molecular target: T2, BLM; assay: BLM disruption of D-loop, Holliday junction and G-quadruplex substrates; assay type: biochemical
[13] = molecular target: WRN^long (full length WRN) (Homo sapiens, UniProt Q14191); assay: Gel-based DNA unwinding assay, full length WRN; assay type: biochemical
PSNG13 cells [14] = assay: Clonogenic survival, sensitization to aphidicolin, PSNG13; assay type: cell-based, human
In short: as §1

BLM [15] = molecular target: T2, BLM; assay: Fluorescence polarization assay of BLM binding to TAMRA-labeled oligonucleotide; conditions: dilution series; no nucleotide, ADP or ATP
BLM^636–1298 = BLM^636–1298 (Homo sapiens, UniProt P54132); assay: Fluorescence-quenching qHTS assay of BLM DNA unwinding; assay type: biochemical
BLM^636–1298, sequence (P54132 636-1298): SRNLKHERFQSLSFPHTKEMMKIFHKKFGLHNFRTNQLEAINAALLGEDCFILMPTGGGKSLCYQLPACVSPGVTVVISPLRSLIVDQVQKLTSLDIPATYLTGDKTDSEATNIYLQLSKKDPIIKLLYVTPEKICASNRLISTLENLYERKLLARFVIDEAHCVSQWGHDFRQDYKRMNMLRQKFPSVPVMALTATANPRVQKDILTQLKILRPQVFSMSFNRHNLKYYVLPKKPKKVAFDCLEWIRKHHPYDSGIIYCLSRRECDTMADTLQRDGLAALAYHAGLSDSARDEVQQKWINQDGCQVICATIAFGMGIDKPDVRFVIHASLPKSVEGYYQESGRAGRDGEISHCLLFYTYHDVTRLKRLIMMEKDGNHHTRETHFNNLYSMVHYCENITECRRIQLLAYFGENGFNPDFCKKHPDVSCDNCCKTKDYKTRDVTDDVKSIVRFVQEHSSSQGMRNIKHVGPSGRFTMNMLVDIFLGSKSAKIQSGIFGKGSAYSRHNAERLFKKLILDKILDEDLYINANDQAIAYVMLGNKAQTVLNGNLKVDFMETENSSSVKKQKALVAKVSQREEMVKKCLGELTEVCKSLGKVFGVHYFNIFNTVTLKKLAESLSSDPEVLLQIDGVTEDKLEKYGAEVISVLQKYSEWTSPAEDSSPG
In short: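 Quenched-fluorescence unwinding screen used bacterially expressed truncated BLM (residues 636–1298). The forked duplex substrate carries tetramethylrhodamine at the 3' end of one strand and Black Hole Quencher-2 at the 5' end of the complement. ATP-dependent unwinding raises fluorescence. Inhibition is the signal loss relative to DMSO-only controls, run as dose-response (qHTS).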

BLM [16] = molecular target: T2, BLM; assay: Traditional helicase assay, radiolabeled forked duplex, PAGE; assay type: biochemical
In short: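 Substrate was gel-purified and dialysed, and its concentration was set by scintillation counting. Reactions held at most 1% DMSO. Unwinding to ssDNA was resolved by PAGE and expressed as percent unwinding against untreated (0%) and heat-denatured (100%) controls. IC50 came from nonlinear regression.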

E. coli UvrD helicase, sequence (P03018 whole entry): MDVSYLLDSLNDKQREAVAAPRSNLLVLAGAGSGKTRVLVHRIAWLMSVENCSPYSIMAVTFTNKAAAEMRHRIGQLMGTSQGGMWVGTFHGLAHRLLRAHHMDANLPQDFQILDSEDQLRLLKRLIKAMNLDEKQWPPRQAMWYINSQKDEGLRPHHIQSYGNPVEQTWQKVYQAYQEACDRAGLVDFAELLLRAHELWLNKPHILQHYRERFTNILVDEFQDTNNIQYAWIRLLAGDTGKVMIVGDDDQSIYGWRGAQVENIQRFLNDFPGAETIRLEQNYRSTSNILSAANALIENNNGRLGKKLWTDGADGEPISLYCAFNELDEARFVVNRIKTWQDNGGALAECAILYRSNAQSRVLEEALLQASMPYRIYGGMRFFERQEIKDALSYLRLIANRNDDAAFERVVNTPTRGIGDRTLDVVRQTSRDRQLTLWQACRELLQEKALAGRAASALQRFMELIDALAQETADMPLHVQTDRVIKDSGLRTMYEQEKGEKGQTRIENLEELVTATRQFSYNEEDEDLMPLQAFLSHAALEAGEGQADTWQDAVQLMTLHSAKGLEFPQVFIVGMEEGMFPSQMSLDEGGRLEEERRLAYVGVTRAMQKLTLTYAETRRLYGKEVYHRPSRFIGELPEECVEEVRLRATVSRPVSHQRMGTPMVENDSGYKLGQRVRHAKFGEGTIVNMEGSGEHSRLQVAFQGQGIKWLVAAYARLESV

O=C(Nc1ccc(F)c(C(F)(F)F)c1)Nc1nnc(-c2ccncc2)s1 [ML216]
IC50 (E. coli UvrD helicase): > 50 µM
inhibition of helicase activity (E. coli UvrD helicase; at 50 µM): only very modest inhibition
inhibition of proliferation, WRN^+ versus WRN^− cells (WRN^+ and WRN^− cells [1]): equally well
cell cycle arrest in G1/S or G2/M (human cells): did not cause cell cycle arrest
phosphorylation of ATM or ATR targets, including CHK1 and CHK2 (human cells): did not appear to cause phosphorylation
IC50 (RecQ1): > 50 µM
inhibition of helicase activity (RecQ1; at 50 µM): only very modest inhibition
sensitivity to aphidicolin (PSNF5 cells [2]): increased the sensitivity
effect on cell proliferation (PSNF5 cells [3]): inhibitor of the proliferation of PSNF5 cells
sensitization to aphidicolin, WRN^+ versus WRN^− cells (WRN^+ and WRN^− cells [4]): similarly sensitized both cell types
frequency of sister chromatid exchanges (SCEs) (PSNG13 cells [5]): not in PSNG13 cells
effect on DNA binding by BLM (EMSA) (BLM [6]): displacement of either ssDNA or forked duplex DNA from a complex with BLM
IC50 (WRN^short (WRN^500–946)): 12.6 µM
IC50 (RecQ5): > 50 µM
inhibition of helicase activity (RecQ5; at 50 µM): only very modest inhibition
effect on cell proliferation (PSNG13 cells [7]): not of PSNG13 cells
frequency of sister chromatid exchanges (SCEs) (PSNF5 cells [8]): statistically significant increase
frequency of SCEs, short exposure (PSNF5 cells [8]; present only during the last 8 hours): statistically significant increase in the frequency of SCEs
γ-H2AX focus formation (PSNF5 cells [9]): statistically significant reduction
γ-H2AX focus formation (PSNG13 cells [10]): no significant effect
mode of inhibition of ATPase activity with respect to ATP (BLM [11]): non-competitive
sensitivity of BLM versus WRN (based on IC50 values) (BLM^full-length): 1.7 fold
inhibition of BLM's G-quadruplex disrupting activity (BLM [12]): only very modest inhibition
inhibition of disruption of the D-loop substrate (BLM [12]; 50 µM): only at high concentrations
inhibition of disruption of the Holliday junction substrate (BLM [12]; 50 µM): only at high concentrations
sensitivity of full length WRN versus WRN^500–946 (based on IC50 values) [13]: 2.5 fold
sensitivity to aphidicolin (PSNG13 cells [14]): no sensitizing effect
effect on DNA binding by BLM (fluorescence polarization) (BLM [15]): inhibits the ability of BLM to bind DNA

O=C(Nc1ccc(Cl)c(Cl)c1)Nc1nnc(-c2ccncc2)s1 [MLS000559245]
activity in fluorescence-based screening assay (BLM^636–1298): showed activity
activity in radioactivity-based helicase assay (BLM [16]): showed activity
